Results as given in ChEMBL document CHEMBL4177604, “Binding of triazole-linked galactosyl arylsulfonamides to galectin-3 affects Trypanosoma cruzi cell invasion” (Bioorg Med Chem, 2017).
pEC50, pIC50: −log10 of the molar value. Activity calls are given as the source filed them. The rule behind the calls is not given here.

Tests used:
[1] = tested on: Trypanosoma cruzi; experiment: (§1) Antitrypanosomal activity against Trypanosoma cruzi Y trypomastigote infected in monkey LLCMK2 cells assessed as inhibition of cell invasion by trypanosoma by measuring infection index at 250 uM pretreated with cells for 30 mins followed by trypomastigote infection measured after 18 hrs by panoptic dye-based optical microscopic analysis (reference value: 68); assay type: functional
Summary of the method: (§2)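 LLCMK2 cells adhered on coverslips, exposed to compound at 250 µM for 30 min, then infected with Y-strain trypomastigotes (1 x 10^5; 5 parasites per cell). Incubated 18 h at 37 °C, 5% CO2, then fixed, stained with panoptic dye and read by optical microscopy. Scored as % infected cells, mean amastigotes per cell, and infection index (% infected × mean parasites per cell). Triplicate.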

[2] = tested on: Trypanosoma cruzi; experiment: Trypanocidal activity against Trypanosoma cruzi Y trypomastigote assessed as effect on parasite viability at 31.25 to 250 uM after 48 hrs by resazurin-based assay; assay type: functional, organism-based
Summary of the method: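 Culture-derived Y-strain trypomastigotes, 1 x 10^6 per well, in RPMI 1640 with 10% FBS containing compound (250 to 31,25 µM). Held 48 h at 37 °C, 5% CO2. Resazurin added for 6 h, then read at 570 and 600 nm. Viability from OD570 minus OD600, relative to untreated parasites.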

[3] = biological target: T1, Trans-sialidase (Trypanosoma cruzi) (UniProt Q26964); experiment: Inhibition of recombinant His-tagged Trypanosoma cruzi trans-sialidase N-terminal catalytic domain at 1 mM preincubated for 10 mins followed by MuNANA addition measured over 5 mins by fluorimetric assay relative to control
T1 sequence (whole entry): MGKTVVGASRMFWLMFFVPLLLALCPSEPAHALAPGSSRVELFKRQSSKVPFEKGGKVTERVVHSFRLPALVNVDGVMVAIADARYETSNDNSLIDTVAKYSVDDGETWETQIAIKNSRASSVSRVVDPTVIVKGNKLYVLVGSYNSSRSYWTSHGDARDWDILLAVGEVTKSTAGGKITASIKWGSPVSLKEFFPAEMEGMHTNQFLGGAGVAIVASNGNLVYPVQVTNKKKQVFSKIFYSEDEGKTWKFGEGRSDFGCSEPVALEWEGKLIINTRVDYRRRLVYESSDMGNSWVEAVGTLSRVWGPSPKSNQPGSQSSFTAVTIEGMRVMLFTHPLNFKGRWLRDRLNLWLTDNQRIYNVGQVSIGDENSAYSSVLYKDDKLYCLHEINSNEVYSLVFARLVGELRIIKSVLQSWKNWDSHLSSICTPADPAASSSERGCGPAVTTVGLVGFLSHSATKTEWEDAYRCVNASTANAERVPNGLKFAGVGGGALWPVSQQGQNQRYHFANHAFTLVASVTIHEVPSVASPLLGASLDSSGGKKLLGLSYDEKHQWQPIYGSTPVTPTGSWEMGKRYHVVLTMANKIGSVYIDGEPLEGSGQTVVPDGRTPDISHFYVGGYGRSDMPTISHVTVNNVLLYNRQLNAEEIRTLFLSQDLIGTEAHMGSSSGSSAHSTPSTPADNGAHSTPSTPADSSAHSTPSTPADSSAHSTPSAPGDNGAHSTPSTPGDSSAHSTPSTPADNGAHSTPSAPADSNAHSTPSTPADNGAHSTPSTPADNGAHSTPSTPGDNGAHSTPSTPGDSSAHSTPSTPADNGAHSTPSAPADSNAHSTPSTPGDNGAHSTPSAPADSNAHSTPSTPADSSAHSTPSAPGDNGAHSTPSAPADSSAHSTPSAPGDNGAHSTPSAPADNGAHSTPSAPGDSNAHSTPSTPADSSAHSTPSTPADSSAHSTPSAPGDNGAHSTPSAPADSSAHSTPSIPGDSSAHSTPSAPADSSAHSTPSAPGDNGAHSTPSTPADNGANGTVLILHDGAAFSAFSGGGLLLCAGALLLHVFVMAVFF
Summary of the method: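 Recombinant His-tagged 70 kDa trans-sialidase, truncated to the catalytic N-terminal domain, in phosphate buffer pH 7. Preincubated with inhibitor at 1.0 mM final for 10 min at 26 °C. MuNANA added to 0.1 mM and released fluorescence followed over 5 min (ex 360/em 460 nm). Triplicate. %I = 100 × [1 − Vi/V0].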

[4] = tested on: Trypanosoma cruzi; experiment: as §1, with “LLC-MK2” for “LLCMK2”, “infected […]” for “infection index”, “63%)” for “68)”; assay type: functional; design: scale not given: the % may be the effect or the level left; summary of the method: as §2
[5] = tested on: LLC-MK2; experiment: Cytotoxicity against monkey LLC-MK2 cells assessed as reduction in cell viability after 48 hrs by MTT assay; assay type: cell-based, Macaca mulatta; conditions: rhesus monkey, llc-mk2, 48 h
Summary of the method: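 LLCMK2 cells, 1 x 10^4 per well, adhered overnight in RPMI 1640 with 10% FBS. Exposed to 500 to 67,5 µM compound in triplicate for 48 h at 37 °C, 5% CO2. MTT added for 4 h, formazan dissolved in DMSO, absorbance at 570 nm.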

[6] = tested on: Trypanosoma cruzi; experiment: as §1, with “LLC-MK2” for “LLCMK2”, “mean number of amastigote parasites per cells” for “infection index”, “analysis” for “analysis (reference value: 68)”; assay type: functional, organism-based; summary of the method: as §2
[7] = biological target: Galectin-3 (Homo sapiens, UniProt P17931); experiment: Binding affinity to recombinant human galectin-3 expressed in Escherichia coli BL21 after 3 hrs
Chain of Galectin-3 (P17931 whole entry): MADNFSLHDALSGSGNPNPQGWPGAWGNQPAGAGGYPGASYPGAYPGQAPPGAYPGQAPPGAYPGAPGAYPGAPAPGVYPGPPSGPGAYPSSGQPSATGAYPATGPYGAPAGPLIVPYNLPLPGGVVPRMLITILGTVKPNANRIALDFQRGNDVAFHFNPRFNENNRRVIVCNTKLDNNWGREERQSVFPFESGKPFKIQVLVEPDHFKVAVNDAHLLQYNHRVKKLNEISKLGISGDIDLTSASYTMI
Summary of the method: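 Human galectin-3 expressed in E. coli BL21, purified on lactosyl-Sepharose, immobilized at 150 µg/mL (20 mM sodium acetate, pH 4.0, 16 h, 4 °C) on NHS-activated label-free biosensor. Compound dissolved in DMSO, diluted into PBS pH 7.4 with 1% or 2% DMSO, 0.09–400 µM, triplicate. Wavelength shift (pm) read over 3 h at 25 °C, blank-subtracted. EC50 from one-site binding fit.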

[8] = biological target: T2, Trans-sialidase (Trypanosoma cruzi, UniProt Q26964); experiment: Inhibition of Trypanosoma cruzi trans-sialidase using Trifluoromethylumbelliferyl alpha-sialoside as substrate by UV/visible spectrophotometer
T2 sequence (Q26964 whole entry): T1 sequence (whole entry)

| SMILES | Activity_index [1] | Activity [2] | inhibition [3] [%] | Activity [4] | Activity [5] | Activity [6] | Activity [7] | pEC50 [7] | pIC50 [8] |
| --- | --- | --- | --- | --- | --- | --- | --- | --- | --- |
| CO[C@@H]1O[C@H](CO)[C@H](O)[C@H](OCc2cn(-c3ccc(S(=O)(=O)Nc4cc(C)on4)cc3)nn2)[C@H]1O | 20 | inactive | 4.5 to 16 | 41% | Non-Toxic | Active | Dose-dependent effect | 4.76 | – |
| COc1cc(NS(=O)(=O)c2ccc(-n3cc(CO[C@H]4[C@@H](O)[C@@H](CO)O[C@@H](OC)[C@@H]4O)nn3)cc2)nc(OC)n1 | 20 | inactive | 4.5 to 16 | 38% | Non-Toxic | Active | Dose-dependent effect | 4.74 | – |
| CO[C@@H]1O[C@H](CO)[C@H](O)[C@H](OCc2cn(-c3ccc(S(N)(=O)=O)cc3)nn2)[C@H]1O | 28 - 44 | inactive | 4.5 to 16 | 47 - 54% | Non-Toxic | Active | Dose-dependent effect | 4.39 | – |
| CO[C@@H]1O[C@H](CO)[C@H](O)[C@H](OCc2cn(-c3ccc(S(=O)(=O)Nc4nc(C)cc(C)n4)cc3)nn2)[C@H]1O | 28 - 44 | inactive | 4.5 to 16 | 47 - 54% | Non-Toxic | Active | Dose-dependent effect | 4.17 | – |
| Cc1ccc(S(=O)(=O)N2c3ccccc3C(=O)/C(=C/c3ccc(O)c(O)c3)C2c2ccc(O)c(O)c2)cc1 (stereo not drawn) | – | – | – | – | – | – | – | – | 6.22 |
| CO[C@@H]1O[C@H](CO)[C@H](O)[C@H](OCc2cn(-c3ccc(S(=O)(=O)Nc4ccccn4)cc3)nn2)[C@H]1O | 28 - 44 | inactive | 4.5 to 16 | 47 - 54% | Non-Toxic | Active | – | – | – |
| CO[C@@H]1O[C@H](CO)[C@H](O)[C@H](OCc2cn(-c3ccc(S(=O)(=O)Nc4nccc(C)n4)cc3)nn2)[C@H]1O | 28 - 44 | inactive | 4.5 to 16 | 47 - 54% | Non-Toxic | Active | – | – | – |
| CO[C@@H]1O[C@H](CO)[C@H](O)[C@H](OCc2cn(-c3ccc(S(=O)(=O)NC(C)=O)cc3)nn2)[C@H]1O | 28 - 44 | inactive | 88 | 47 - 54% | Non-Toxic | Active | Dose-dependent effect | 3.69 | – |
